Data reported in ChEMBL document CHEMBL1147907, “Structure-based discovery of new small molecule inhibitors of low molecular weight protein tyrosine phosphatase” (Eur J Med Chem, 2007).
Active and inactive are the calls of the source. The calls are words filed in the database; no cut-off is given here.

biological target: T1, Low molecular weight phosphotyrosine protein phosphatase (Bos taurus, UniProt P11064); assay: (§1) Inhibition of bovine low molecular weight PTP expressed in Escherichia coli […] cells
T1 sequence (P11064 whole entry): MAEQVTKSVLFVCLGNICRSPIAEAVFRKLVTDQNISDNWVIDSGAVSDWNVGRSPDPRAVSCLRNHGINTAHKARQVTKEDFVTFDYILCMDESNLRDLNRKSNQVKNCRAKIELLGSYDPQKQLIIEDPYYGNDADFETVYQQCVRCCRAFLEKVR
In short: (§2)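 Enzyme held at 10 nM; p-nitrophenyl phosphate substrate at five final concentrations (0.4, 0.8, 1.2, 1.6, 2.0 mM) against four to five inhibitor concentrations; inhibitors kept as 100 mM DMSO stocks. Run at 37 °C in 40 mM sodium acetate pH 5.0, 150 mM NaCl, 1 mM TCEP. p-Nitrophenolate release read at 405 nm; competitive Ki derived.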

| Ki | Structure (SMILES) |
| --- | --- |
| 170 µM | CCn1c2ccc(CC(=O)O)cc2c2cc(CC(=O)O)ccc21 |
| 610 µM | CCn1c2c(c3cc(C(=O)O)ccc31)CCCC2=O |
| > 1000 µM | O=C(O)c1ccc(-n2nc(C(F)(F)F)c3c2CCCC3)cc1 |
| 240 µM | O=C(O)c1ccc2[nH]c3c(c2c1)CSCC3 |
| > 1000 µM | Cn1c(=O)oc2cc(S(=O)(=O)N3CCC(C(=O)O)CC3)ccc21 |
| > 1000 µM | O=C(O)CCC(=O)N1CCc2cc(S(=O)(=O)NCc3cccs3)ccc21 |
| 9 µM | O=C(O)c1ccc2c(c1)C1C=CCC1C(c1cccc(Br)c1)N2 (centres undefined) |
| > 1000 µM | O=C(O)c1ccc2[nH]c3c(c2c1)CCCC3 |

The next lines start with the compound.

| Structure (SMILES) | Ki |
| --- | --- |
| O=C(O)Cc1ccc(C2C(=O)C3SC=CC3NC2=S)cc1 (centres undefined) | 880 µM |
| O=C(O)c1ccc2c(c1)C1C=CCC1C(c1ccccc1)N2 (centres undefined) | > 1000 µM |
| O=C(O)CCC(=O)N1N=C(c2ccccc2)CC1c1ccccc1F (centres undefined) | > 1000 µM |
| O=C(O)Cc1ccc2c(c1)[nH]c1ccc(Br)cc12 | 60 µM |
| O=C1N=C(Cc2cccn2-c2ccc(C(=O)O)cc2)C(=O)N1 | 11 µM |
| O=C(O)c1ccc2c(c1)C1C=CCC1C(c1cccnc1)N2 (centres undefined) | > 1000 µM |
| O=C(O)c1ccc(C2Nc3c(F)cc(F)cc3C3C=CCC32)cc1 (centres undefined) | 910 µM |
| O=C(O)c1ccc2c(c1)C1C=CCC1C(c1ccccc1C(F)(F)F)N2 (centres undefined) | 50 µM |

biological target: T2, Low molecular weight phosphotyrosine protein phosphatase (Bos taurus) (UniProt P11064); assay: as §1; in short: as §2
T2 sequence (whole entry): T1 sequence (P11064 whole entry)

| Activity | Structure (SMILES) |
| --- | --- |
| inactive | COc1ccc(CN2CCN(S(C)(=O)=O)CC2)cc1OC |
| inactive | O=C(O)C1CCC(CNCc2ccncc2)CC1 (centres undefined) |
| inactive | O=C(O)c1ccc2c(c1)C1C=CCC1C(C(=O)O)N2 (centres undefined) |
| inactive | O=C(O)c1ccc2c(c1)c1c3n2CCNC3CCC1 (centres undefined) |
| inactive | O=C(O)COc1ccc2c(c1)C(=O)CC1(CCCCC1)O2 |
| inactive | Cc1ccc(N2C(=O)CC(N3CCC(C(=O)O)CC3)C2=O)cc1 (centres undefined) |
| inactive | CCCOc1ccc(N2C(=O)CC(N3CCC(C(=O)O)CC3)C2=O)cc1 (centres undefined) |
| inactive | O=C(O)C1CCN(S(=O)(=O)c2cccc3nsnc23)CC1 |
| inactive | Cc1cc[n+](CCCS(=O)(=O)O)c2ccccc12 |
| inactive | Cc1cc(C(=S)N2CCOCC2)c(C)n1-c1ccc(C(=O)O)cc1 |
| inactive | CS(=O)(=O)N1CCCC(C(=O)NCc2ccccc2Cl)C1 (centres undefined) |
| inactive | CS(=O)(=O)N1CCN(C2=C(Cl)C(=O)c3ccccc3C2=O)CC1 |

The next lines start with the compound.

| Structure (SMILES) | Activity |
| --- | --- |
| Cc1ccc2nc(-c3cccnc3)cc(C(=O)Nc3ccc(CC(=O)O)cc3)c2c1 | inactive |
| O=C(O)C1CSC(c2cc(Br)ccc2O)N1 (centres undefined) | inactive |
| O=[N+]([O-])c1ccc(C2=Nn3c(nnc3-c3ccccc3)SC2)cc1 | inactive |
| O=C(O)C1CC(=O)N(C2CCCCCC2)C1 (centres undefined) | inactive |
| O=C(O)c1ccc(C2(c3ccc(C(=O)O)cc3)OC(=O)c3ccccc32)cc1 | inactive |
| O=C(O)CC(O)c1nc2ccccc2[nH]1 (centres undefined) | inactive |
